Out of some 320,000 compounds screened, about 380 (0.12%) were called active.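 Rule for the calls: active = percent inhibition above the cutoff of mean plus 3 SD of all tested compounds, set per screening campaign (cut at about 20% in these data); inactive = the rest.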 The list comes from a sample in which actives are over-represented; it also holds similar structures and randomly drawn compounds.

This test deals with Photoreceptor-specific nuclear receptor (Homo sapiens) (UniProt Q9Y5X4). The experiment in a line: disruption of NR2E3 corepressor interaction – biochemical, TR-FRET, GST-NR2E3, biotin-RetCOR, NR2E3 agonist project, primary screen (AID 2300).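 Note: 0% = DMSO wells and 100% = biotin wells as full block of FRET.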 The settings on record: 1536-well, at 4.78 µM, stronger effect = higher value. Summed up: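 Format: 1536-well format; test system: GST-NR2E3 and biotin-RetCOR proteins; read-out basis: percent inhibition of TR-FRET ratio; timing: 5 h incubation at 4 °C; detection: time-resolved FRET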
Chain of Photoreceptor-specific nuclear receptor (Homo sapiens) (Q9Y5X4 whole entry, looked up): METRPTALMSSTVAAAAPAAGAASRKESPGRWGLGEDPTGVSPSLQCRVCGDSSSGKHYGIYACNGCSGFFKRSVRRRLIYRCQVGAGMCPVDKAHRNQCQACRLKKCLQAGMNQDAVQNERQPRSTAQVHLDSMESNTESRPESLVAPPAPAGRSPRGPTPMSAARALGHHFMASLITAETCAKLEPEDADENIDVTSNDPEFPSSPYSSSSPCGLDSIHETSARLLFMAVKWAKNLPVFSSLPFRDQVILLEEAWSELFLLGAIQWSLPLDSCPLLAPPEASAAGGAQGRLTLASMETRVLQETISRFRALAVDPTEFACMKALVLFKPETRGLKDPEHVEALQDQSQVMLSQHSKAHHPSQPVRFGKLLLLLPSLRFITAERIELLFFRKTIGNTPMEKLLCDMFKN
Regarding `Cn1c(=O)c(=O)n(C)c2cc(S(=O)(=O)CCC(=O)N3CCCCC3)ccc21`, the inhibition of corepressor binding is 1.89% (inactive). As to `O=[N+]([O-])c1ccc(Oc2ccc(F)cc2Br)c2ccncc12`, the inhibition of corepressor binding is 3.74% (inactive). To `CCOc1cc(C2C(C(=O)c3ccco3)=C(O)C(=O)N2Cc2ccccc2)ccc1O` (stereo unspecified) belongs 5.32% (inactive). Regarding `CN(Cc1ccccc1F)C(=O)C(Cc1ccccc1)NC(=O)c1ccccc1` (stereo unspecified), the inhibition of corepressor binding was 0.68% (inactive). Under `CCOC(=O)c1ccc(NC(=S)N2CCN(c3ccccn3)CC2)cc1` stands 43.1% (active).

In the case of `Cc1ccn(C(CC(=O)c2ccc(Br)cc2)C(=O)O)n1` (stereo unspecified), the inhibition of corepressor binding was 0.75% (inactive).

As to `COc1cc2[nH]c(=S)n(CCN3CCCCC3C)c(=O)c2cc1OC` (stereo unspecified), the inhibition of corepressor binding was 0.84% (inactive). Under `NS(=O)(=O)c1ccc(NC2=CC(c3ccc(F)cc3)N(c3ccc(S(N)(=O)=O)cc3)C2=O)cc1` (stereo unspecified) stands 1.09% (inactive); under `O=C(NCC(c1ccco1)N1CCc2ccccc21)c1cccc(F)c1` (stereo unspecified), -1.2% (inactive); under `CN(C(=O)CSc1nnc(Nc2ccccc2)s1)C1CCS(=O)(=O)C1` (stereo unspecified), 0.29% (inactive). Take `CSc1sc(C(=O)NC(=O)NCc2cccnc2)c(C)c1-c1ccon1`: the inhibition of corepressor binding is -5.08% (inactive). To `Fc1ccc(CNc2nc3ccccc3n3nnnc23)cc1` belongs -0.09% (inactive). For `COc1cccc(CNC(=O)c2cccnc2Sc2ccc(Cl)cc2)c1`, the inhibition of corepressor binding is 0.2% (inactive). Under `N#Cc1c(N)nc2c3c(sc(=N)c2c1N)NC(=O)CC3c1ccccc1Cl` (stereo unspecified) stands 27.7% (active); under `COc1ccc2oc(C(=O)N(CC(C)C)C3CCS(=O)(=O)C3)c(C)c2c1` (stereo unspecified), 3.14% (inactive). Under `COc1ccc(C(=O)OCC(=O)c2ccc(Cl)s2)c(OC)c1OC` stands -1.77% (inactive); under `C/C(=N/NC(=O)CSc1ccccn1)c1ccc([N+](=O)[O-])cc1`, 3.53% (inactive). To `COc1ccc(-c2cc(C(=O)N/N=C/c3cccnc3)c3ccccc3n2)c(OC)c1` belongs 6.06% (inactive).

With `COc1cc([C@H](Cc2ccccc2)NC(C)=O)oc(=O)c1`, the inhibition of corepressor binding was -1.34% (inactive). To `COc1ccc(NC(=O)CN2C(=O)C(c3ccccc3)=NC23CCCCCC3)cc1OC` belongs 1.4% (inactive). To `CCC1(CC)Cc2ccccc2-c2nc(CCl)[nH]c(=O)c21` belongs -2.67% (inactive); to `Cc1cc(C)n(CC(C)NCc2c(C(=O)N3CCOCC3)nc3c(C)cccn23)n1` (stereo unspecified), -0.74% (inactive); to `CCOc1ccc(OCC)c(NC(=O)C(NS(=O)(=O)c2ccc3c(c2)oc(=O)n3C)C(C)C)c1` (stereo unspecified), 5.32% (inactive). To `COc1ccc2c3c1O[C@H]1C[C@@H](O)C=C[C@@]31CCN(C)C2` belongs 4.69% (inactive); to `CCC[C@H]1CCCC/C=C\CCCC(=O)OCCN1C(=O)OC(C)(C)C`, -1.54% (inactive); to `CN(Cc1ccccc1)Cc1ccccc1F`, 24.1% (active).

On to `COc1ccc2cc(-c3[nH]ncc3CNCCn3nc(C)cc3C)ccc2c1`, for which the inhibition of corepressor binding is 1.22% (inactive). `O=C(CSc1nc2c(cnn2-c2ccc(F)cc2)c(=O)[nH]1)N1CCCCCC1`: the inhibition of corepressor binding is -0.57% (inactive). Under `CC(=O)Nc1sc2c(c1C(c1cccc(F)c1)N1CCN(CCO)CC1)CCCC2` (stereo unspecified) stands 2.91% (inactive). Under `Cc1ccc(S(=O)(=O)NC2(C(F)(F)F)NC(=O)N(CCc3ccccc3)C2=O)cc1` (stereo unspecified) stands 1.1% (inactive); under `O=C(/C=C/c1cccc([N+](=O)[O-])c1)NCCSCc1ccco1`, 0.28% (inactive); under `O=c1[nH]cccc1-c1nc2ccccc2n1Cc1ccc(Cl)cc1`, 5.14% (inactive). Under `O=C(Nc1ccccc1Cl)NC1(C(=O)N2CCOCC2)CCCCC1` stands 1.2% (inactive); under `Cc1coc2c(O)cc3c(c12)OC1(N2CCCCC2)C(=O)NCCCC31` (stereo unspecified), -2.68% (inactive). On to `CN(CC(=O)NCc1ccc2c(c1)OCO2)CC(=O)Nc1ccc(F)c(F)c1F`, for which the inhibition of corepressor binding is 1.07% (inactive). Take `CC(=O)N1CCC(C(=O)Nc2nc(-c3ccccc3)ns2)CC1`: the inhibition of corepressor binding is 1.17% (inactive). Under `CN(C(=O)CSc1nnc(-c2ccc(C(C)(C)C)cc2)n1C)C1CCS(=O)(=O)C1` (stereo unspecified) stands -0.57% (inactive); under `COc1cc2[nH]c(=S)n(Cc3ccc(F)cc3)c(=O)c2cc1OC`, -2.77% (inactive). Under `ONC(=Nc1ccccc1)c1ccccc1Cl` stands -0.75% (inactive). Regarding `O=c1ccc2c(-c3ccccc3S(=O)(=O)O)c3ccc(O)c(O)c3oc-2c1O`, the inhibition of corepressor binding is 13.9% (inactive). To `NC(=O)c1cc(S(=O)(=O)NCCCc2ccco2)cs1` belongs 2.54% (inactive); to `Oc1c(Br)cc(/C=N/NC(=S)NCC2CCCO2)cc1Br` (stereo unspecified), 1.11% (inactive); to `O=C(NCCCNC(=O)NC1CCCCC1)NC1CCCCC1`, 1.65% (inactive). To `CCN(C(=O)COC(=O)/C=C/c1nc2ccccc2s1)C1CCS(=O)(=O)C1` (stereo unspecified) belongs -1.91% (inactive).

`CCc1ccnc(NS(=O)(=O)c2ccc3c(c2)OCCO3)c1`: the inhibition of corepressor binding is -3.2% (inactive). For `COc1cccc(-n2c(=S)[nH]c3c(oc4ccccc43)c2=O)c1`, the inhibition of corepressor binding is 29.2% (active). Under `O=C(C(Cc1ccccc1)n1cccc1)N1CCN(C2CCCCC2)CC1` (stereo unspecified) stands -0.53% (inactive); under `N#Cc1ccc(C(=O)OCC(=O)NC(=O)NC2CCCCC2)cc1`, 0.11% (inactive); under `CC(=O)Nc1ccc(N2CCOCC2)c(C(=O)Nc2cccc(C)c2)c1`, 0.26% (inactive).

In the case of `CC(C)CN(C(=O)CSc1nncn1C)C1CCS(=O)(=O)C1` (stereo unspecified), the inhibition of corepressor binding was 2.15% (inactive). To `COC(=O)[C@]1(C)N[C@H](c2ccc(-c3ccc(Cl)c(Cl)c3)cc2)[C@@H]2C(=O)N(C)C(=O)[C@@H]21` belongs -0.27% (inactive). To `CCc1ccc(CN(C)C(=O)C2CCC(=O)N(Cc3cccc(OC)c3)C2)nc1` (stereo unspecified) belongs -4.58% (inactive). On to `CCOC(=O)c1c(NC(=O)CN2C(=O)NC3(CCC(C)CC3)C2=O)sc(C)c1CC` (stereo unspecified), for which the inhibition of corepressor binding was 1.08% (inactive). Under `Cc1ccc(C(=O)COC(=O)c2cccc(N3C(=O)c4c(C)nc5ccccc5c4C3=O)c2)cc1C` stands -4.34% (inactive); under `CCOC(=O)c1c(NC(=O)CSc2nnc(CNc3ccc(C)cc3C)o2)sc(C)c1C`, -0.79% (inactive). For `Cc1ccc2c(c1)N(CC(=O)N1CCC(C)CC1)C(=O)c1cccnc1O2`, the inhibition of corepressor binding was 3.77% (inactive). To `CCCC(=O)N1CCC(CCC(=O)NC2CC2)CC1` belongs 0.01% (inactive). Under `CC(=O)c1cccc(NC(=O)CN2C(=O)c3cccnc3Oc3ccc(Cl)cc32)c1` stands 1.24% (inactive); under `CCCC(=O)n1nc(NCc2ccc(OC)cc2)nc1NCc1ccc(OC)cc1`, -0.61% (inactive); under `Cc1ccccc1NC(=O)COc1cccc2c1CCNC2=O`, -2.78% (inactive). For `CCCCCCSc1nsc(N)n1`, the inhibition of corepressor binding was 3.46% (inactive). To `COc1cc(C(F)(F)F)c(C(=O)N(C)c2ccc(Cl)cc2)cn1` belongs -2.07% (inactive); to `O=C(NCc1ccccn1)c1ccc2nc(-c3ccco3)c(-c3ccco3)nc2c1`, 9.85% (inactive). For the molecule `COc1cccc(-n2cc(C(=O)O)c3ccccc3c2=O)c1`, the inhibition of corepressor binding was 3.78% (inactive). `COCC(=O)N1CCCC(C(=O)c2ccc(C(F)(F)F)cc2)C1` (stereo unspecified): the inhibition of corepressor binding is 3.84% (inactive).

With `C=CCOc1cccc(C2C(C(=O)c3ccc(C)o3)=C(O)C(=O)N2CCCn2ccnc2)c1` (stereo unspecified), the inhibition of corepressor binding is 25.8% (active).

For the origin of these results see PubChem BioAssay AID2300 (The Scripps Research Institute Molecular Screening Center, 2010).
